Results reported in ChEMBL document CHEMBL4613310, “Glycans Meet Sphingolipids: Structure-Based Design of Glycan Containing Analogues of a Sphingosine Kinase Inhibitor” (2020).
Active and inactive are the calls of the source. No cut-off for these calls is given here.

Key:
[1] = system: C2C12; assay: (§1) Inhibition of TGFbeta1-induced fibrosis in mouse C2C12 cells assessed as reduction in alphaSMA protein expression level at 10 uM preincubated for 30 mins followed by TGFbeta1 addition and measured after 48 hrs by Western blot analysis; assay type: functional, cell-based
Procedure, shortened: (§2)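 C2C12 myoblasts were seeded to 80% confluence. Cells received 10 μM inhibitor and 5.0 ng/mL TGFβ1, with inhibitor exposure of 30 min or 2 h. α-SMA and SMα22 were detected by Western blot with specific antibodies. Bands were quantified by densitometry and normalized to β-actin. Results are fold change over untreated control, mean ± SD of three independent experiments. Two-way ANOVA with Bonferroni post hoc test.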

[2] = system: C2C12; assay: Inhibition of TGFbeta1-induced fibrosis in mouse C2C12 cells assessed as reduction in SMalpha22 protein expression level at 10 uM preincubated for 30 mins followed by TGFbeta1 addition and measured after 48 hrs by Western blot analysis; assay type: functional, cell-based; procedure, shortened: as §2
[3] = system: C2C12; assay: as §1, with “120” for “30”, “DAPI and rhodamine phalloidin staining based laser scanning confocal microscopic method relative to control” for “Western blot analysis”; assay type: functional
Procedure, shortened: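 C2C12 cells were serum-starved for 24 h, preincubated 2 h with 10 μM inhibitor, then treated with 5.0 ng/mL TGFβ1 for 48 h. Confocal immunofluorescence used an anti-αSMA primary antibody with a fluorescein-conjugated anti-mouse secondary antibody. αSMA localization was assessed relative to F-actin microfilaments.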

[4] = system: C2C12; assay: Inhibition of TGFbeta1-induced fibrosis in mouse C2C12 cells assessed as reduction in alphaSMA protein expression level at 10 uM preincubated for 30 mins followed by TGFbeta1 addition and measured after 48 hrs by Western blot analysis relative to control; assay type: functional; procedure, shortened: as §2
[5] = system: C2C12; assay: Inhibition of TGFbeta1-induced fibrosis in mouse C2C12 cells assessed as reduction in SMalpha22 protein expression level at 10 uM preincubated for 2 hrs followed by TGFbeta1 addition and measured after 48 hrs by Western blot analysis; assay type: functional, cell-based; procedure, shortened: as §2
[6] = system: C2C12; assay: Inhibition of TGFbeta1-induced fibrosis in mouse C2C12 cells assessed as reduction in caveolin3 protein expression level preincubated for 2 hrs followed by TGFbeta1 addition and measured after 48 hrs by Western blot analysis relative to control; assay type: functional
[7] = system: C2C12; assay: Inhibition of TGFbeta1-induced fibrosis in mouse C2C12 cells preincubated for 2 hrs followed by TGFbeta1 addition and measured after 48 hrs by Western blot analysis relative to control

Structure (SMILES) | inhibition [1] | inhibition [2] | inhibition at 10 µM [3] | inhibition at 10 µM [4] | inhibition [5] | inhibition (INH) [6] | inhibition (INH) [7]
Cc1cc(CS(=O)(=O)c2ccccc2)cc(OCc2ccc(CN3CCC[C@@H]3CO)cc2)c1 | Active | Active | 100% | – | – | – | –
CC(=O)OC[C@H]1O[C@@H](OCc2ccc(COc3cc(C)cc(CS(=O)(=O)c4ccccc4)c3)cc2)[C@H](OC(C)=O)[C@@H](OC(C)=O)[C@@H]1OC(C)=O | Active | Active | 100% | 100% | Active | 100% | –
Cc1cc(CS(=O)(=O)c2ccccc2)cc(OCc2ccc(CO[C@@H]3O[C@H](CO)[C@H](O)[C@H](O)[C@H]3O)cc2)c1 | inactive | inactive | – | – | – | – | –
Cc1cc(CS(=O)(=O)c2ccccc2)cc(OCc2ccc(CO[C@@H]3O[C@H](CO)[C@@H](O)[C@H](O)[C@H]3O)cc2)c1 | Active | Active | 100% | – | – | – | 100%
CC(=O)N[C@H]1[C@H](OCc2ccc(COc3cc(C)cc(CS(=O)(=O)c4ccccc4)c3)cc2)O[C@H](CO)[C@@H](O)[C@@H]1O | Active | – | – | – | – | – | –
